From ChEMBL document CHEMBL1287728, “Potent and highly selective DP1 antagonists with 2,3,4,9-tetrahydro-1H-carbazole as pharmacophore” (Bioorg Med Chem Lett, 2010)

Key:
[1] = target: T1, Prostaglandin D2 receptor (Homo sapiens, UniProt Q13258); assay: Antagonist activity at prostanoid DP1 receptor; assay type: functional
T1 sequence (Q13258 whole entry): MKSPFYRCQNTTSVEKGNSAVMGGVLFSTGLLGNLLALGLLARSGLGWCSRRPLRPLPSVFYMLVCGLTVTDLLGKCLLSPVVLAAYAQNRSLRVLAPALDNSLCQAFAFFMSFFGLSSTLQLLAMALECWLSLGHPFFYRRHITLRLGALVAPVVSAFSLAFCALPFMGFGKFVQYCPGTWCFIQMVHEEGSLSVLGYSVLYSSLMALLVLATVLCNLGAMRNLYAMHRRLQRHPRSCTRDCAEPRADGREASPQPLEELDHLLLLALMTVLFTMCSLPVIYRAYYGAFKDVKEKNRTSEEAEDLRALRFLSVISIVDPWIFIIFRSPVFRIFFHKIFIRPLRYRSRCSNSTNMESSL

Thromboxane A2 receptor = target: T2, Thromboxane A2 receptor (Homo sapiens, UniProt P21731); assay: Antagonist activity at prostanoid TP receptor; assay type: functional
T2 sequence (P21731 whole entry): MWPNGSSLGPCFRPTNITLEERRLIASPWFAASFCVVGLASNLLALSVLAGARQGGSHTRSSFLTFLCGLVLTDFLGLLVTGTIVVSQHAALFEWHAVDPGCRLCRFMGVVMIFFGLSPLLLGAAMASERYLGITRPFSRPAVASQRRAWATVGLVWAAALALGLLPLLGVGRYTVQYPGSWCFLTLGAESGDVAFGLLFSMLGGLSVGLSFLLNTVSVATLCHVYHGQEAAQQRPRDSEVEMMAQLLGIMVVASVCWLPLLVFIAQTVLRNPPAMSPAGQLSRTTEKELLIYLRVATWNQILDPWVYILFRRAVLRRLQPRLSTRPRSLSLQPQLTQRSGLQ

[2] = Chemical stability of compound in 0.01N HCl after 6 hrs; assay type: physicochemical; settings: read-out: Stability
In short: (§1)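 Compound incubated in 0.01 N HCl at 37 °C; percent of compound recovered after 2 h or 6 h.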

Homo sapiens = organism: Homo sapiens; assay: Selectivity ratio of IC50 for prostanoid DP1 receptor to IC50 for TP receptor in human platelet
In short: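 Ratio of IC₅₀ values from two human platelet-rich plasma assays: PGD₂-induced cAMP accumulation (DP1) and U46619-induced platelet aggregation (TP).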

[3] = Selectivity ratio of Ki for prostanoid DP1 receptor to Ki for prostanoid EP3 receptor
[4] = target: Prostaglandin F2-alpha receptor (Homo sapiens, UniProt P43088); assay: Binding affinity to prostanoid receptor FP receptor
[5] = target: T3, Prostaglandin E2 receptor EP3 subtype (Homo sapiens, UniProt P43115); assay: Binding affinity to prostanoid receptor EP3 receptor
T3 sequence (P43115 whole entry): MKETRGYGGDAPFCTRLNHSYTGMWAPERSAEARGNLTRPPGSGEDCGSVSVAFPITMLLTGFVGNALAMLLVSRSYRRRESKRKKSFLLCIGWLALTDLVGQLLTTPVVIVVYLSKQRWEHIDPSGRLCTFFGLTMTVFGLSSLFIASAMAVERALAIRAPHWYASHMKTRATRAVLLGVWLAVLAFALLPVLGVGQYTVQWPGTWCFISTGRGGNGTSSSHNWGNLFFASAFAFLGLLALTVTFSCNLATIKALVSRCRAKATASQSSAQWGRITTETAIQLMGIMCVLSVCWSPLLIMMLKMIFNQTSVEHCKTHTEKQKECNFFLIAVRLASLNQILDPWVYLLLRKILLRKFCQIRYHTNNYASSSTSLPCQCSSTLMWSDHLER

[6] = target: Prostaglandin E2 receptor EP4 subtype (Homo sapiens, UniProt P35408); assay: Binding affinity to prostanoid receptor EP4 receptor
[7] = target: Prostaglandin E2 receptor EP2 subtype (Homo sapiens, UniProt P43116); assay: Binding affinity to prostanoid receptor EP2 receptor
[8] = target: T4, Prostaglandin E2 receptor EP1 subtype (Homo sapiens, UniProt P34995); assay: Binding affinity to prostanoid receptor EP1 receptor
T4 sequence (P34995 whole entry): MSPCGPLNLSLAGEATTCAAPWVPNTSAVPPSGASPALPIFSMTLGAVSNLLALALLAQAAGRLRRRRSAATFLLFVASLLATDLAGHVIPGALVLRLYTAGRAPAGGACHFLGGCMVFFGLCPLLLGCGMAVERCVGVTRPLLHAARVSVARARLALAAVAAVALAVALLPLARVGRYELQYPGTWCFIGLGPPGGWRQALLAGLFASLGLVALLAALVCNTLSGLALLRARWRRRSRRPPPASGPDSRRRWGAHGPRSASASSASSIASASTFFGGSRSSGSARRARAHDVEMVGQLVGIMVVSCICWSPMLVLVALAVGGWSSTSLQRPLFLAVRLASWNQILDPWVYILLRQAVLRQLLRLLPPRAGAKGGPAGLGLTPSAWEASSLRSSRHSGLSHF

Prostacyclin receptor = Prostacyclin receptor (Homo sapiens, UniProt P43119); assay: Binding affinity to prostanoid receptor IP receptor
[9] = target: T1, Prostaglandin D2 receptor; assay: Antagonist activity at prostanoid DP1 receptor in human platelet assessed as inhibition of PGD2 induced accumulation of cAMP; assay type: functional
In short: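 Human platelet-rich plasma; cAMP accumulation induced by PGD₂, measured with antagonist present; IC₅₀ reported.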

[10] = Chemical stability of compound in 0.01N HCl after 2 hrs; assay type: physicochemical; settings: read-out: Stability; in short: as §1

Sequence of Prostaglandin E2 receptor EP2 subtype (P43116 whole entry): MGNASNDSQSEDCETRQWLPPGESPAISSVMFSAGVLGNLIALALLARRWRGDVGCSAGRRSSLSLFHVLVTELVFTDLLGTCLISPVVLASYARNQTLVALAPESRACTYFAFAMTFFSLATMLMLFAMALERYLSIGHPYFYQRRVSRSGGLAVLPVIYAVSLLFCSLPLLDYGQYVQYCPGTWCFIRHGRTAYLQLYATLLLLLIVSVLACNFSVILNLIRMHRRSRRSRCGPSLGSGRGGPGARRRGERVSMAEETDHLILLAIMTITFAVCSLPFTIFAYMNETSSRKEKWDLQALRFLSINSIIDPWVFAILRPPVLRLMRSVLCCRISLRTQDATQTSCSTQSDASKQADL
Sequence of Prostaglandin E2 receptor EP4 subtype (P35408 whole entry): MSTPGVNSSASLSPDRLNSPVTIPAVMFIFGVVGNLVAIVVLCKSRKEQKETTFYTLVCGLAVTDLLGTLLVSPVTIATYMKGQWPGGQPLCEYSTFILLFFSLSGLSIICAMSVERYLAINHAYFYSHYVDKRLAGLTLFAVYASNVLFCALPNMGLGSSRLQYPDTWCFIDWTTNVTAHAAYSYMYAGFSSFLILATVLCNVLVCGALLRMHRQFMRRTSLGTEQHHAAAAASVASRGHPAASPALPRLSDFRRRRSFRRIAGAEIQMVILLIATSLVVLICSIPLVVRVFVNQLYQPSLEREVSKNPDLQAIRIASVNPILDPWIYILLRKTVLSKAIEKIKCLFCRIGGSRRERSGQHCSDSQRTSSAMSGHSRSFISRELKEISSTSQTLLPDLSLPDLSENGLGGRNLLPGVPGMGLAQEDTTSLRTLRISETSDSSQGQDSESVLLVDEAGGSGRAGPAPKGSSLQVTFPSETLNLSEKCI
Sequence of Prostaglandin F2-alpha receptor (P43088 whole entry): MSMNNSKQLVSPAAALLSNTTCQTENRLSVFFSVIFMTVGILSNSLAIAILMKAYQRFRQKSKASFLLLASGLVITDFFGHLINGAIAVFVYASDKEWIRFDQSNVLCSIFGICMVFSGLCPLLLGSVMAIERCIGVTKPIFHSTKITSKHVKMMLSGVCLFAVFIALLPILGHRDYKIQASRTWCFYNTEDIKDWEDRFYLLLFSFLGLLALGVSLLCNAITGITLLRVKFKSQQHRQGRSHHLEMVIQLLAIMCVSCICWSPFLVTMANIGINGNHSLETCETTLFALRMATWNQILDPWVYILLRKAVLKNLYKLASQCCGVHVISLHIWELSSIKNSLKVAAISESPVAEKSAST
Sequence of Prostacyclin receptor (P43119 whole entry): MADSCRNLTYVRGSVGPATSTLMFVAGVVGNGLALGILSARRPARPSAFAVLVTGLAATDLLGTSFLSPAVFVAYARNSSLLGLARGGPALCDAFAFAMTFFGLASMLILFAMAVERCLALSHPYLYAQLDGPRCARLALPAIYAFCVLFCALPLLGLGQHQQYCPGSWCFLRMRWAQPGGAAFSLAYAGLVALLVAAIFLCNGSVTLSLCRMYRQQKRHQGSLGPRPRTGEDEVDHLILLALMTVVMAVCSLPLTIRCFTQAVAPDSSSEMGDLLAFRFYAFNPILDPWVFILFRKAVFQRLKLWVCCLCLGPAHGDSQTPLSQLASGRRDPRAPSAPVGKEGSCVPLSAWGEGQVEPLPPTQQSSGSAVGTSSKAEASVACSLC

| Ki [1] [nM] | Ki (Thromboxane A2 receptor) [nM] | Structure (SMILES) | further results |
| --- | --- | --- | --- |
| 0.51 | 93 | C[C@@H](c1ccc(C#N)cc1)n1c2c(c3cc(F)cc(S(C)(=O)=O)c31)CCC[C@@H]2CC(=O)O |  |
| 0.43 | 338 | C[C@@H](c1ccc(C(F)(F)F)cc1)n1c2c(c3cc(F)cc(S(C)(=O)=O)c31)CCC[C@@H]2CC(=O)O | remaining at 6 h [2]: 99.6%; Ratio (Homo sapiens): 7760; Ratio [3]: 1900; Ki [4]: 4320 nM; Ki [5]: 830 nM; Ki [6]: 6610 nM; Ki [7]: 2270 nM; Ki [8]: 4590 nM; Ki (Prostacyclin receptor): 15500 nM; IC50 [9]: 2.5 nM |
| 0.33 | 100 | C[C@@H](c1ccc(F)cc1)n1c2c(c3cc(F)cc(S(C)(=O)=O)c31)CCC[C@@H]2CC(=O)O |  |
| 12 |  | CC(c1ccc(Cl)cc1)n1c2c(c3cc(F)cc(S(C)(=O)=O)c31)CCCC2CC(=O)O (single isomer, unassigned; fast eluting) |  |
| 0.38 | 106 | C[C@@H](c1ccc(Br)cc1)n1c2c(c3cc(F)cc(S(C)(=O)=O)c31)CCC[C@@H]2CC(=O)O |  |
| 0.75 | 184 | C[C@@H](c1ccc(Cl)cc1)n1c2c(c3cc(F)cc(S(C)(=O)=O)c31)CCC[C@@H]2CC(=O)O | remaining at 2 h [10]: 79% |
| 16.5 | 1480 | C[C@@H](c1ccc(S(C)(=O)=O)cc1)n1c2c(c3cc(F)cc(S(C)(=O)=O)c31)CCC[C@@H]2CC(=O)O |  |
| 1.3 |  | CC(c1ccc(Cl)cc1)n1c2c(c3cc(F)cc(S(C)(=O)=O)c31)CCCC2CC(=O)O (single isomer, unassigned; slow-eluting) |  |

Continued, compound first:

| Structure (SMILES) | Ki [1] [nM] | Ki (Thromboxane A2 receptor) [nM] | further results |
| --- | --- | --- | --- |
| CS(=O)(=O)c1cc(F)cc2c3c(n(Cc4ccc(Cl)cc4)c12)C(CC(=O)O)CCC3 (racemic) | 0.89 | 2.51 |  |
| C[C@@H](c1ccc(Cl)cc1F)n1c2c(c3cc(F)cc(S(C)(=O)=O)c31)CCC[C@@H]2CC(=O)O | 0.41 | 270 |  |
| C[C@@H](c1ccc(Cl)c(Cl)c1)n1c2c(c3cc(F)cc(S(C)(=O)=O)c31)CCC[C@@H]2CC(=O)O | 0.33 | 112 |  |
| C[C@@H](c1cccc(Cl)c1)n1c2c(c3cc(F)cc(S(C)(=O)=O)c31)CCC[C@@H]2CC(=O)O | 0.31 | 292 |  |
| C[C@@H](c1ccccc1)n1c2c(c3cc(F)cc(S(C)(=O)=O)c31)CCC[C@@H]2CC(=O)O | 0.36 | 362 |  |
| CS(=O)(=O)c1cc(F)cc2c3c(n([C@@H](CF)c4ccc(Cl)cc4)c12)[C@@H](CC(=O)O)CCC3 | 0.39 | 138 |  |
| CS(=O)(=O)c1cc(F)cc2c3c(n([C@H](c4ccc(Cl)cc4)C(F)F)c12)[C@@H](CC(=O)O)CCC3 | 0.36 | 130 |  |
| C[C@@H](c1ccc(Cl)c(F)c1)n1c2c(c3cc(F)cc(S(C)(=O)=O)c31)CCC[C@@H]2CC(=O)O | 0.38 | 200 |  |
